Data on 28 compounds can be found in ChEMBL document CHEMBL3045750, “New class of algicidal compounds and fungicidal activities derived from a chromene amide of Amyris texana” (2010).

One assay concerns Colletotrichum fragariae. Put plainly: Antifungal activity against Colletotrichum fragariae by TLC bioautography. The format is functional, organism-based.
The subject of assay [1] is Botrytis cinerea. Put plainly: Fungicidal activity against Botryotinia fuckeliana assessed as growth inhibition at 100 uM after 72 hr by microbioassay. It counts as functional. The note with it: read-out: GI. Put shortly: (§1)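 Botrytis cinerea tested in a 96-well dose-response microbioassay alongside other fungal strains, after compounds were first screened by TLC bioautography against C. fragariae. Three concentrations were used (1.0, 10.0, 100.0 μM), with captan as positive standard. Growth inhibition was read 72 h after treatment.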

Another assay has as its system Lactuca sativa. Put plainly: Phytotoxic activity against Lettuce cv. Iceberg (lettuce) at 0.1 to 1000 uM. It counts as functional, organism-based. Put shortly:
(§2)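 Germination phytotoxicity assay on lettuce (Lactuca sativa cv. Iceberg, dicot) and bent grass (Agrostis stolonifera cv. Pencross, monocot), with compounds tested across 0.1-1000 μM. Inhibition was scored visually on a 1-5 scale, where 1 is no inhibition and 5 is complete inhibition of germination.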

Another assay deals with Cucumis sativus. Put plainly: Phytotoxic activity against Cucumis sativus (cucumber) cotyledon disks assessed as electrolyte leakage. It counts as functional, organism-based.
Another assay relates to Agrostis stolonifera. Put plainly: Phytotoxic activity against Agrostis stolonifera var. Penncross at 0.1 to 1000 uM. The format is functional, organism-based. In outline: as §2
Assay [2] concerns Botrytis cinerea. Put plainly: Fungicidal activity against Botryotinia fuckeliana assessed as growth inhibition at 10 to 100 uM after 72 hr by microbioassay. It counts as functional, organism-based. In outline:
as §1

Structures are written as SMILES. Calls of active or inactive are those of the source. The calls are words filed in the database; no cut-off is given here.

Turning to `COC(=O)c1ccc2c(c1)C=CC(C)(C)O2`, the result in the assay with Colletotrichum fragariae was Active. Also, the inhibition of growth at 100 µM in the assay on Botrytis cinerea [1] was greater than 50%.
As for `CC1(C)C=Cc2cc(CCO)ccc2O1`, the result in the assay on Lactuca sativa, in the assay on Cucumis sativus and with Agrostis stolonifera was inactive. Further, the result in the assay on Colletotrichum fragariae was Active. Further, the inhibition of growth at 100 µM in the assay with Botrytis cinerea [1] is greater than 50%.
As to `CC1(C)C=Cc2cc(CO)ccc2O1` [EULATACHROMENE], the result in the assay on Cucumis sativus was inactive. Besides, the result with Colletotrichum fragariae was Active. Besides, the inhibition of growth at 100 µM in the assay with Botrytis cinerea [1] was 30%.
Turning to `CNCCc1ccc2c(c1)C=CC(C)(C)O2`, the result with Lactuca sativa, in the assay on Agrostis stolonifera and with Colletotrichum fragariae was inactive.
Consider `COC(=O)c1ccc2c(c1)OC(C)(C)C=C2`, for which the outcome with Colletotrichum fragariae was Active. In addition, the inhibition of growth at 100 µM with Botrytis cinerea [1] is greater than 50%.
As to `O=C1C2CC=CCC2C(=O)N1SC(Cl)(Cl)Cl` (stereo unspecified), the “growth inhibition (GI)” value in the assay on Botrytis cinerea [2] was “Active”.
For `C#CC(C)(C)Oc1cccc(C(=O)OC)c1`, the result in the assay on Colletotrichum fragariae was Active.
On to `CC(C)NCc1ccc2c(c1)C=CC(C)(C)O2`, for which the outcome in the assay on Lactuca sativa, in the assay on Agrostis stolonifera and with Colletotrichum fragariae was inactive.
In the case of `C#CC(C)(C)Oc1ccc(CC(=O)OC)cc1`, in the assay with Colletotrichum fragariae, the outcome was Active.
As to `CC(C)NCc1ccc2c(c1)OC(C)(C)C=C2`, the outcome in the assay on Lactuca sativa, in the assay on Agrostis stolonifera and in the assay on Colletotrichum fragariae was inactive.
With `COc1cc(CCNC(C)C)cc2c1OC(C)(C)C=C2`, the outcome with Lactuca sativa, in the assay with Agrostis stolonifera and in the assay with Colletotrichum fragariae was inactive.
For the compound `CC(C)CC(=O)N(C)CCc1ccc2c(c1)C=CC(C)(C)O2`, the outcome with Lactuca sativa and with Agrostis stolonifera was inactive. Further, in the assay with Botrytis cinerea [1], the inhibition of growth at 100 µM was found to be 80%.
For `C#CC(C)(C)Oc1ccc(CCC(=O)OC)cc1`, the result with Colletotrichum fragariae was Active.
As to `COC(=O)Cc1ccc2c(c1)C=CC(C)(C)O2`, the result with Lactuca sativa and with Agrostis stolonifera was inactive. The outcome in the assay with Colletotrichum fragariae was Active. The inhibition of growth at 100 µM with Botrytis cinerea [1] came to 30%.
As to `CC(C)NCc1cccc2c1C=CC(C)(C)O2`, the outcome with Lactuca sativa, with Agrostis stolonifera and with Colletotrichum fragariae was inactive.
In the case of `CC1(C)C=Cc2cc(CCN)ccc2O1`, the outcome with Lactuca sativa, in the assay on Agrostis stolonifera and in the assay on Colletotrichum fragariae was inactive.
`C#CC(C)(C)Oc1ccc(C(=O)OC)cc1`: in the assay with Colletotrichum fragariae, the result was Active.
Regarding `CC(C)NCCCc1ccc2c(c1)C=CC(C)(C)O2`, the outcome in the assay on Lactuca sativa, in the assay on Agrostis stolonifera and in the assay with Colletotrichum fragariae was inactive.
Turning to `CC1(C)C=Cc2cc(CCCO)ccc2O1`, the outcome in the assay on Colletotrichum fragariae was Active. In addition, the inhibition of growth at 100 µM with Botrytis cinerea [1] is greater than 50%.
For `COC(=O)CCc1ccc(O)cc1`, the result in the assay with Colletotrichum fragariae was Active.
Still for that read-out and setting: in the case of `COc1cc(CCO)cc2c1OC(C)(C)C=C2` it was “Active”.
On to `CC(C)NCCc1ccc2c(c1)C=CC(C)(C)O2`, for which the outcome in the assay on Lactuca sativa, in the assay on Cucumis sativus, in the assay with Agrostis stolonifera and in the assay on Colletotrichum fragariae was inactive.
Consider `COC(=O)c1cccc2c1C=CC(C)(C)O2`, for which the outcome in the assay with Colletotrichum fragariae was Active. Besides, the inhibition of growth at 100 µM in the assay with Botrytis cinerea [1] was greater than 50%.
As to `CC1(C)C=Cc2ccc(CO)cc2O1`, the result with Colletotrichum fragariae was Active. The inhibition of growth at 100 µM in the assay on Botrytis cinerea [1] is greater than 50%.
Consider `CCOC(=O)Cc1cc2c(c(OC)c1)OC(C)(C)C=C2`, for which, in the assay on Colletotrichum fragariae, the result was Active.
Regarding `COC(=O)CCc1ccc2c(c1)C=CC(C)(C)O2`, in the assay on Colletotrichum fragariae, the result was Active.
With `C#CC(C)(C)Oc1ccc(CC(=O)OCC)cc1OC`, the outcome with Colletotrichum fragariae was Active.
On the same count and under the same terms, in the case of `CC1(C)C=Cc2c(CO)cccc2O1` it was “Active”.
